# Hits are enriched below; roughly 2.8% of the tested compounds scored in any of these assays.
# Wee1 stabilizer: human Wee1 degradation inhibition, primary screen. HeLa Luc-Wee1K328M stability, luciferase luminescence; 100% = proteasome inhibitor MG132 effect. 220,000 tested, 1.2% active. AID 1321. reporter increase, % at 5 µM. P30291;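 active means activation above the mean of all tested compounds plus 3 SD, set per screening run, cut at about 8.8% in these data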;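 further: cells exposed to compound for 20 h before luminescence read; 0% = DMSO alone and 100% = MG132 at 30 µM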
# p47phox inh: blocks human p47phox regulatory protein of NADPH oxidases; P14598; p47phox/p22phox peptide binding, fluorescence polarization, 2 h; inhibition, % at 24.7 µM; 220,000 tested, 0.53% active; AID 1274;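 further: 0% = p47phox with labelled peptide and 100% = labelled peptide alone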
# eIF4E-4G inh: inhibitors of eIF4E and eIF4G interaction in translation initiation | TR-FRET eIF4E-eIF4GI(517-606) binding, 2 h | inhibition, % at 21.7 µM | 220,000 tested, 0.37% active;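 further: 0% = full FRET control wells and 100% = background wells lacking eIF4GI fragment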
# RBBP9 inh: inhibitors of human serine hydrolase RBBP9. O75884. recombinant RBBP9, FP-Rh probe fluorescence polarization. inhibition, % at 7.94 µM. 220,000 tested, 0.2% active;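 active means inhibition above the campaign mean of all tested compounds plus 3 SD, cut at about 14% in these data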;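 further: plate controls were DMSO wells with RBBP9 for no effect and wells lacking RBBP9 protein for full effect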
# Target sequence (O75884 whole entry, looked up): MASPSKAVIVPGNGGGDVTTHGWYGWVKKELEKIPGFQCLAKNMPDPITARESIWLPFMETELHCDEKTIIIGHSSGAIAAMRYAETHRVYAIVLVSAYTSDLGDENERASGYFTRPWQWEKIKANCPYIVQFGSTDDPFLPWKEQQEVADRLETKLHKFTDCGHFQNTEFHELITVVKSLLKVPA
#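 System: RBBP9 protein | Quantity: 2.5 µM RBBP9 dispensing solution, before mixing | Reagent: FP-Rh probe, 375 nM dispensing solution | Timing: Enzyme-compound preincubation 30 min, then probe labeling 45 min, 25 °C | Measured by: Fluorescence polarization | Read-out: % inhibition | Replication: One well per compound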
# 14-3-3 Bad PPI: disrupts binding of bovine 14-3-3 zeta to phospho-Bad peptide; TR-FRET 14-3-3zeta/Dy647-pBad peptide displacement, 1 h; inhibition, % at 21.7 µM; 220,000 tested, 0.71% active; AID 781;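 active means inhibition above about 70%, limit read from the data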;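 further: 0% = full 14-3-3 plus peptide FRET controls and 100% = background without 14-3-3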
# Target sequence (P63103 whole entry, looked up): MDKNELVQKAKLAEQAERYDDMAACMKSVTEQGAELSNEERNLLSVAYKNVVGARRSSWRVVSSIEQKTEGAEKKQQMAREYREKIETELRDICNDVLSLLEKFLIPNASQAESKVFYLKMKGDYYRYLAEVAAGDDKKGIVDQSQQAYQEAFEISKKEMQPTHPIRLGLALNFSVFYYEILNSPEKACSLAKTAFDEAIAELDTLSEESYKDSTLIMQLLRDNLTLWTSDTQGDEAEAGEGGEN
# * = called active by the depositor; / = no result given; + = active, no number; [ ] = remark or other dose.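 How the source made its calls, unless noted: active means inhibition above about 30% (limit read from the data); inactive means the rest.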
SMILES,Wee1 stabilizer,p47phox inh,eIF4E-4G inh,RBBP9 inh,14-3-3 Bad PPI
CCOc1ccc(C(=O)Nc2ccc(N3CCCC3)cc2)cc1,-1.4,-89.5,3.8,-6.6,84.6*[fluorescence artefact?]
CCC(CC)C(=O)Oc1c(Sc2ccccc2[N+](=O)[O-])c(C)nn1C(C)(C)C,3.9,-5.2,-1.4,-0.2,0.8
COc1ccc(N=c2ssnc2Cl)cc1,-1.6,12.6,30.3*,-11.6,29.0
CCOC(=O)N1CCN(C(=O)C2CCC(C(=O)N3CCN(C(=O)OCC)CC3)CC2)CC1 (stereo unspecified),9.5*,/,/,-4.7,/
C/C(=N\NC(=O)Cc1cccc2ccccc12)c1ccncc1,-2.6,-1.7,-2.1,-6.5,-17.9
O=C(N/N=C/c1ccc(O)cc1)c1ccc(COc2cc(Cl)ccc2Cl)o1,-0.7,-75.2,-9.0,-0.8,24.7
CC(C)=CCN1CCN(Cc2ccc(Sc3nncn3C)o2)CC1CCO (stereo unspecified),-0.4,-3.6,1.2,-4.3,-4.0
COc1ccc(-n2cccc2/C=C2\C(=N)N3N=C(c4ccco4)SC3=NC2=O)cc1,0.9,-74.8,45.8*,-11.2,82.1*
CCCCCCCCCC(=O)N/N=C/c1ccc(C)s1,-1.4,-1.4,52.5*[fluorescence artefact?],-0.7,-2.5
COc1ccc(CNC(=O)CN2CCN(C(c3ccccc3)c3ccccc3)CC2)cc1,3.1,-9.1,4.5,-10.4,-6.1
C#CCOCCOCCOCCNc1nc(N2CCN(C(=O)Cn3cc(CC(C)O)nn3)CC2)nc(N2CCN(C(=O)[C@H](CCCCN)n3cc(CCC(=O)O)nn3)CC2)n1 (stereo partly specified),-2.3,-5.9,3.8,-10.1,72.3*
Cc1cc(NS(=O)(=O)c2ccccc2)c(C)c(Cl)c1O,/,-9.1,0.3,/,2.1
Cc1cc(C)c2c3c(sc2n1)C1(CCSCC1)C(C#N)=C(N)O3,-2.2,-49.5,2.9,-6.2,5.7
CNc1ccc([N+](=O)[O-])cc1-c1nc2ccccc2[nH]c1=O,-1.5,19.4,17.9,7.0,72.7*
COC(=O)C1=C(C)Nc2[nH]c(=S)[nH]c(=O)c2C1c1ccc(O)cc1 (stereo unspecified),-1.7,-5.1,0.1,-5.3,1.0
Cc1ccc(S(=O)(=O)N(C)C)cc1-n1c(SCC(=O)Nc2ccc(F)cc2Cl)nc2ccccc2c1=O,8.9*,-21.8,10.6,-9.1,-28.8
COc1cc(-c2nnc(-c3ccccc3)o2)cc(OC)c1OC,2.3,32.1*,-1.4,1.2,7.4
COc1ccc(C2=C(SC)CC2=NC(C)(C)C)cc1,-0.7,-24.2,1.5,-5.2,0.5
OCCN(Cc1ccccc1)Cc1ccccc1Cl,5.3,3.0,0.5,-4.0,18.7
O=C1C(=Cc2cccn2-c2ccc(O)cc2)C(=O)c2ccccc21,2.1,26.6,-3.3,2.0,83.9*[fluorescence artefact?]
Cc1nc2c(-c3ccc(Cl)cc3)cnn2c2c1CCC2,-0.5,-6.9,-4.3,-4.0,-14.4
COC(=O)C(=N/Nc1ccccc1C(=O)OC)/C(C)=N/O,-1.0,-16.7,0.1,-2.4,4.5
N#Cc1nc(-c2ccc(Cl)cc2)oc1NCC1CCCO1 (stereo unspecified),10.6*,4.8,-2.9,-3.6,-6.8
CCOC(=O)c1ccc(NC2c3ncccc3C(=O)N2Cc2ccc(F)cc2)cc1 (stereo unspecified),0.1,1.5,0.9,6.6,85.6*
O=C(Nc1cccc(S(=O)(=O)NC2=NCCC2)c1)c1cc(-c2ccco2)nc2ccccc12,5.2,-6.2,47.9*,-8.5,66.1
SMILES,Wee1 stabilizer,p47phox inh,eIF4E-4G inh,RBBP9 inh,14-3-3 Bad PPI
O=c1[nH]c2ccccc2c(O)c1-[n+]1ccccc1,-1.3,-3.4,3.1,-5.8,0.3
COc1ccc(CCCC(=O)NCc2ccccc2)cc1C,8.3,-6.0,19.2,-1.6,-3.4
COc1cccc2c1NC(C(=O)O)C1CC=CC21 (stereo unspecified),-0.7,-3.6,48.3*[fluorescence artefact?],-3.0,42.5
c1csc(-c2nn3c(Cn4cnc5ccccc54)nnc3s2)c1,-3.1,7.4,33.2*,-1.9,6.7
O=C(NCc1ccco1)C1CCCN1S(=O)(=O)c1ccc2ccccc2c1 (stereo unspecified),4.1,-28.9,-3.1,-4.5,1.4
Nc1cc(-c2nn[nH]n2)ccc1F,-4.1,5.3,3.6,1.1,71.8*
S=c1[nH]c(-c2ccccc2)cn1/N=C/c1cccnc1,0.1,-0.1,96.1*,-11.4,-1.4
COc1cc2cc(C(=O)O)n(C)c2c(OC)c1OC,-4.1,60.5*,-0.1,-8.1,0.4
c1ccc(CN(Cc2cccs2)C(c2cccs2)c2nnnn2C2CCCC2)cc1 (stereo unspecified),1.4,-4.6,-4.6,-8.5,87.2*

# Compound activity from PubChem BioAssay.
